Each block holds one molecule with its values, some of them ahead of it.
Key:
[1] = biological target: Serine/threonine-protein kinase PAK 5 (Homo sapiens) (UniProt Q9P286); test: Inhibition of human recombinant PAK5 at 500 nM in presence of ATP by radiometric assay relative to control
[2] = biological target: Protein kinase C beta type (Homo sapiens) (UniProt P05771); test: Inhibition of human recombinant PKCb at 500 nM in presence of ATP by radiometric assay relative to control
[3] = biological target: T1, Tribbles homolog 2 (Homo sapiens) (UniProt Q92519); test: Inhibition of human recombinant Trb2 at 500 nM in presence of ATP by radiometric assay relative to control
T1 sequence (whole entry): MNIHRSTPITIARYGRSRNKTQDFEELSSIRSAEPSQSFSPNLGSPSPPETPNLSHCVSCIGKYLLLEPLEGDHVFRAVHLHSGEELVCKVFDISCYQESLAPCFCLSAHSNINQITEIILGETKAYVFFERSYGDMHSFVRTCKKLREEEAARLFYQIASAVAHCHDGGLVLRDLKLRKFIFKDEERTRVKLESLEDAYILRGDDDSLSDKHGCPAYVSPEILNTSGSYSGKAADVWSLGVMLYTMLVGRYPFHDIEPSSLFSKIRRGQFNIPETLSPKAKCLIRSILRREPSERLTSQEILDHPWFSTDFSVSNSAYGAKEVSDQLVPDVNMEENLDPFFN

[4] = biological target: Activated CDC42 kinase 1 (Homo sapiens) (UniProt Q07912); test: Inhibition of human recombinant ACK at 500 nM related to control ULK1
[5] = biological target: T2, Serine/threonine-protein kinase Chk1 (Homo sapiens) (UniProt O14757); test: Inhibition of human recombinant CHK1 at 500 nM related to control ULK1
T2 sequence (whole entry): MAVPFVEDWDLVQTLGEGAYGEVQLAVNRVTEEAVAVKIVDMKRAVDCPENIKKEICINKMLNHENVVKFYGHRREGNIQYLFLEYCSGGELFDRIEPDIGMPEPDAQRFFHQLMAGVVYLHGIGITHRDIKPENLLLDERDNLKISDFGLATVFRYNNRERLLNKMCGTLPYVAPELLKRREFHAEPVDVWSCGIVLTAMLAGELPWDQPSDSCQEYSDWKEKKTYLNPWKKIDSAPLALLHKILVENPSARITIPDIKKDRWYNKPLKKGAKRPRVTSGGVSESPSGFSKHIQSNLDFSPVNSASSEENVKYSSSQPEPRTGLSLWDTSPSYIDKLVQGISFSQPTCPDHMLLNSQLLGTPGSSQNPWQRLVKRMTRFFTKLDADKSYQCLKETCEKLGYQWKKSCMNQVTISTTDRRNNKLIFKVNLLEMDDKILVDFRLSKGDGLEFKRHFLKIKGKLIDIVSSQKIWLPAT

[6] = biological target: Ephrin type-A receptor 2 (Homo sapiens) (UniProt P29317); test: Inhibition of human recombinant EphA2 at 500 nM related to control ULK1
[7] = biological target: SRSF protein kinase 1 (Homo sapiens) (UniProt Q96SB4); test: Inhibition of human recombinant SRPK1 at 500 nM related to control ULK1
[8] = biological target: Serine/threonine-protein kinase 4 (Homo sapiens) (UniProt Q13043); test: Inhibition of human recombinant MST1 at 500 nM in presence of ATP by radiometric assay relative to control
[9] = biological target: Casein kinase II subunit alpha (Homo sapiens) (UniProt P68400); test: Inhibition of human recombinant CK2a1 at 15 nM in presence of ATP by radiometric assay relative to control
[10] = biological target: Cyclin-dependent kinase 12 (Homo sapiens) (UniProt Q9NYV4); test: Inhibition of human recombinant CRK7 at 15 nM in presence of ATP by radiometric assay relative to control
[11] = biological target: Insulin receptor (Homo sapiens) (UniProt P06213); test: Inhibition of human recombinant INSR at 15 nM in presence of ATP by radiometric assay relative to control
[12] = biological target: Tyrosine-protein kinase Fyn (Homo sapiens) (UniProt P06241); test: Inhibition of human recombinant FYN at 15 nM related to control ULK1
[13] = biological target: RAC-beta serine/threonine-protein kinase (Homo sapiens) (UniProt P31751); test: Inhibition of human recombinant AKT2 at 40 nM in presence of ATP by radiometric assay relative to control
Summary of the method: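 Panel of 327 recombinant human kinases in radiometric activity assays, each screened in duplicate at a single inhibitor concentration; percent activity remaining relative to vehicle control, percent inhibition taken as 100 minus activity remaining.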

[14] = biological target: Dual specificity protein kinase CLK4 (Homo sapiens) (UniProt Q9HAZ1); test: Inhibition of human recombinant CLK4 at 40 nM in presence of ATP by radiometric assay relative to control
[15] = biological target: T3, Homeodomain-interacting protein kinase 4 (Homo sapiens) (UniProt Q8NE63); test: Inhibition of human recombinant HIPK4 at 40 nM related to control ULK1
T3 sequence (whole entry): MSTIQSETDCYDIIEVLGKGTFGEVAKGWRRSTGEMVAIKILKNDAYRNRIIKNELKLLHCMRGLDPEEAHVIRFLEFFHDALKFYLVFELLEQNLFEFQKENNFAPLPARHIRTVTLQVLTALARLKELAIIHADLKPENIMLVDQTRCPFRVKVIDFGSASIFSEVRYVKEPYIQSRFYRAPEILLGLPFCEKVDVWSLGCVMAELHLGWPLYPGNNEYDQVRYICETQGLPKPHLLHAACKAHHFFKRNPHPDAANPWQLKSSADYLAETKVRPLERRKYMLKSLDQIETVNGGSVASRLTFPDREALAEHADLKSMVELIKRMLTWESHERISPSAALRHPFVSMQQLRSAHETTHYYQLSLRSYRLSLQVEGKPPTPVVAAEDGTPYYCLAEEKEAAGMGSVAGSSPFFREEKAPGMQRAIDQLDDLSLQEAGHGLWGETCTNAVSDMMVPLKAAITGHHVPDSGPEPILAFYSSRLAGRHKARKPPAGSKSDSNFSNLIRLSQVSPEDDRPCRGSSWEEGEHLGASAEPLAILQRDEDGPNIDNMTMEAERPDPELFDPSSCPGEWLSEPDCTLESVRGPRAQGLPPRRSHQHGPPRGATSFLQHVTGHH

[16] = biological target: Protein-tyrosine kinase 2-beta (Homo sapiens) (UniProt Q14289); test: Inhibition of human recombinant PYK2 at 40 nM related to control ULK1
[17] = biological target: 3-phosphoinositide-dependent protein kinase 1 (Homo sapiens) (UniProt O15530); test: Inhibition of human recombinant PDK1 at 40 nM in presence of ATP by radiometric assay relative to control
3-phosphoinositide-dependent protein kinase 1 (Homo sapiens), sequence (O15530 whole entry, looked up): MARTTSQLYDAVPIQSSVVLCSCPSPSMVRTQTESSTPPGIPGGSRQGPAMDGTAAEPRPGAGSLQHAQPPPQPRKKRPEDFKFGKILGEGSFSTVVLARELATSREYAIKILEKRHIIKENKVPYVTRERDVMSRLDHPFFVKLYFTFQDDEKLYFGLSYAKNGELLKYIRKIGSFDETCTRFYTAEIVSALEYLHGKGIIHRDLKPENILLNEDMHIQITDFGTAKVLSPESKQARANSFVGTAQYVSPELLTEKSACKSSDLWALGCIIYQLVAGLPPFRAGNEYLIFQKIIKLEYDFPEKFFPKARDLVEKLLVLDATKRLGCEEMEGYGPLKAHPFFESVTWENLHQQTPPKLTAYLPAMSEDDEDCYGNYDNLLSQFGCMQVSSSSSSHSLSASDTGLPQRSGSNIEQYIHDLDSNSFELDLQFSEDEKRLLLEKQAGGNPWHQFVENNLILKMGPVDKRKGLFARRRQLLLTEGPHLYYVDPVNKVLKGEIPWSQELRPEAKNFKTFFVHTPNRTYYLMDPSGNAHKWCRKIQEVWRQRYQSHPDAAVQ

Insulin receptor (Homo sapiens), sequence (P06213 28-758 limits assumed): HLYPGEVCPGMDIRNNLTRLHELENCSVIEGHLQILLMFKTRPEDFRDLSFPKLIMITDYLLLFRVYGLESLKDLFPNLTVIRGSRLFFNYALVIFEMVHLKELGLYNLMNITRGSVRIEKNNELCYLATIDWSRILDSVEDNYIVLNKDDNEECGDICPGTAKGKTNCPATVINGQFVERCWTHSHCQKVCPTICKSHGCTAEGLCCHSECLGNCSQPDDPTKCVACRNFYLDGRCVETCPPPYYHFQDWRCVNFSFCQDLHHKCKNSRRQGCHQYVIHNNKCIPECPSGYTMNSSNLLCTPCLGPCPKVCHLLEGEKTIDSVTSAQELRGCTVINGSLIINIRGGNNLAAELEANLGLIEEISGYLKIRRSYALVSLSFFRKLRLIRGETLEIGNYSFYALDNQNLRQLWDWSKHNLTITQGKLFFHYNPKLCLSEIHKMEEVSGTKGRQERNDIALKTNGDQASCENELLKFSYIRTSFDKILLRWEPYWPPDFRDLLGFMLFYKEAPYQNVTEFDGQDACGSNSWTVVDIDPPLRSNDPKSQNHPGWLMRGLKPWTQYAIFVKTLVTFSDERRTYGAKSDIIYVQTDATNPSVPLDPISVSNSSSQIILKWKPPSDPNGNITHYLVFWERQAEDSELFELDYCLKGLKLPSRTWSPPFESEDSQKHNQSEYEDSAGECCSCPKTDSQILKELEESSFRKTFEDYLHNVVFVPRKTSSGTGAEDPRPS
Insulin receptor (Homo sapiens), sequence (P06213 763-1382 limits assumed): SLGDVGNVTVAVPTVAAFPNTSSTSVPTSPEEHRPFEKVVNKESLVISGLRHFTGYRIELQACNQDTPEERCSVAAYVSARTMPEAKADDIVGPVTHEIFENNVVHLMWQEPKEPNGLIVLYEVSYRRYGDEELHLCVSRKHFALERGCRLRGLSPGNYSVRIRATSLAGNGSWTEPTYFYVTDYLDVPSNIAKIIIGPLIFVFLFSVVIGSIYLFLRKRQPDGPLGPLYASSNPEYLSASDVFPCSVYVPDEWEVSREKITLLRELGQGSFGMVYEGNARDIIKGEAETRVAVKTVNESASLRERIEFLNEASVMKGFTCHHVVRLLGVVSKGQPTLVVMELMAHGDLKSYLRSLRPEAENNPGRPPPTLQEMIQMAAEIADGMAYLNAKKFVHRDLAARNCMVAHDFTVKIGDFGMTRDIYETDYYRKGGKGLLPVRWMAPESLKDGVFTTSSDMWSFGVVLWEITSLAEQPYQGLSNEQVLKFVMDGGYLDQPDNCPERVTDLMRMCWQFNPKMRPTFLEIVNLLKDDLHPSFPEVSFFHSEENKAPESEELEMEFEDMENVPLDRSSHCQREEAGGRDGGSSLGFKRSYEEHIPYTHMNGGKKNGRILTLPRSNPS
Ephrin type-A receptor 2 (Homo sapiens), sequence (P29317 whole entry): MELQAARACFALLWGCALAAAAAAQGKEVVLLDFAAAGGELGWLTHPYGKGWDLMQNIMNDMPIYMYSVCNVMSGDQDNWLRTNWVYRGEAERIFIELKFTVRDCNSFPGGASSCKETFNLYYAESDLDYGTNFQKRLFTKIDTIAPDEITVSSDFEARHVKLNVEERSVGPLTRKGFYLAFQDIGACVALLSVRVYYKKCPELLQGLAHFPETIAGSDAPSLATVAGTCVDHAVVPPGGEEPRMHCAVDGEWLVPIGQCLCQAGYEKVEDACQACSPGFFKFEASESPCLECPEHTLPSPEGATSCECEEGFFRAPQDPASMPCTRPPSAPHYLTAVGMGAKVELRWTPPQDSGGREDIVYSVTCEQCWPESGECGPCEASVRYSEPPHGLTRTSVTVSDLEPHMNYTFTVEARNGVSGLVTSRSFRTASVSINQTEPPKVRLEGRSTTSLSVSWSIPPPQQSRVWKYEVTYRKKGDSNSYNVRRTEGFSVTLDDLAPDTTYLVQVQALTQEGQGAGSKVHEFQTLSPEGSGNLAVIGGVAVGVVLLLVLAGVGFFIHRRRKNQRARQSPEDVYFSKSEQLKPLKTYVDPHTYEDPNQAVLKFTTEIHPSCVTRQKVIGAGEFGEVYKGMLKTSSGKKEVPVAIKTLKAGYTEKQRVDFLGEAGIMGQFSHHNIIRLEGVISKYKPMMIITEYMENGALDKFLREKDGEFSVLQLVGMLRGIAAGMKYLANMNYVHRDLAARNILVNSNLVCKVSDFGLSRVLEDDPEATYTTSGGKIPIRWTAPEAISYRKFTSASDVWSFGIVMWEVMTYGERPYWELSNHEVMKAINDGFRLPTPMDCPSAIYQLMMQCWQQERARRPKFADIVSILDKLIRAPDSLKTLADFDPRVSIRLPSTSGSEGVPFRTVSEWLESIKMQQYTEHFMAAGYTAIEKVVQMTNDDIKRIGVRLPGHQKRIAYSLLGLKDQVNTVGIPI
SRSF protein kinase 1 (Homo sapiens), sequence (Q96SB4 whole entry): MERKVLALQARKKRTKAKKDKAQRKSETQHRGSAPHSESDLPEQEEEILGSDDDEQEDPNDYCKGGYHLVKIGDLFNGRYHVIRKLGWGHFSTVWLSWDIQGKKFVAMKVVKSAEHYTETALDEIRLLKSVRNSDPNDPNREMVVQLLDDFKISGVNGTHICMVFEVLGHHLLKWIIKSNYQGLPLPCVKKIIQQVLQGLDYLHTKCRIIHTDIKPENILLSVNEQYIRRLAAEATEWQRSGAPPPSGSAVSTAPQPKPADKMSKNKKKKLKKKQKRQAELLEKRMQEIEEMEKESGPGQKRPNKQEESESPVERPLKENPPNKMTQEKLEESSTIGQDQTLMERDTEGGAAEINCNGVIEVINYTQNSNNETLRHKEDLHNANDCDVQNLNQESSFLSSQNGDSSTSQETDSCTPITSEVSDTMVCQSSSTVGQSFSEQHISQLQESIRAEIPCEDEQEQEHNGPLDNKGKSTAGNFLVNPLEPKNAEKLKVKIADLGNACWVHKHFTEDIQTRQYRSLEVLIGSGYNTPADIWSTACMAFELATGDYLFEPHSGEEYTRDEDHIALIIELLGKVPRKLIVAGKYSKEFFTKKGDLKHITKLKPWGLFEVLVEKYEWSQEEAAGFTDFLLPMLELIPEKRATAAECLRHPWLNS
Tyrosine-protein kinase Fyn (Homo sapiens), sequence (P06241 2-537 limits assumed): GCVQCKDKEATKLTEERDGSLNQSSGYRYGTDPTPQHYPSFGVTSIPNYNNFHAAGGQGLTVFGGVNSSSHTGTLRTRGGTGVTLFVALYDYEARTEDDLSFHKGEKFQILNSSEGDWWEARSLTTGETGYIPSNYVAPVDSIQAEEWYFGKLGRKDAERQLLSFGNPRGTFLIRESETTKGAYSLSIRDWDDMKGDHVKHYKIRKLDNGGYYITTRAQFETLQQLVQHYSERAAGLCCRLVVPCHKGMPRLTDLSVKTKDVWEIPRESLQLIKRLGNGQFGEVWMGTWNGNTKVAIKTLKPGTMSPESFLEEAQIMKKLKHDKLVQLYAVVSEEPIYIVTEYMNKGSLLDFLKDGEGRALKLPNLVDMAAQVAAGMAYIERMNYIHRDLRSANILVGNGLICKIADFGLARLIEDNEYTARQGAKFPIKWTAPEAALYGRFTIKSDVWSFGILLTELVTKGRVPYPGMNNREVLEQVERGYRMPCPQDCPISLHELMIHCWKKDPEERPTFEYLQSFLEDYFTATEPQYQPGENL
Casein kinase II subunit alpha (Homo sapiens), sequence (P68400 whole entry, looked up): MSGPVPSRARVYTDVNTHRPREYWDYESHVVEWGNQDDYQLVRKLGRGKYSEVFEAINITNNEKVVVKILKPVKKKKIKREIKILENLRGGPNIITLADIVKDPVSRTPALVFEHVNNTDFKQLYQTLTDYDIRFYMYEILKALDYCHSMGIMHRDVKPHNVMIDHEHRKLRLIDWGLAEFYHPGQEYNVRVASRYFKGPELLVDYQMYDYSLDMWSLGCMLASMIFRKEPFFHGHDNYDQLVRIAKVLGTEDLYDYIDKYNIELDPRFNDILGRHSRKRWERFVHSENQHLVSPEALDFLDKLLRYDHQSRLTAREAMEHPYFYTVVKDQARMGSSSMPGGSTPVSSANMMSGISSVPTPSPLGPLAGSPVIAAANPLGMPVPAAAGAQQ
Dual specificity protein kinase CLK4 (Homo sapiens), sequence (Q9HAZ1 whole entry, looked up): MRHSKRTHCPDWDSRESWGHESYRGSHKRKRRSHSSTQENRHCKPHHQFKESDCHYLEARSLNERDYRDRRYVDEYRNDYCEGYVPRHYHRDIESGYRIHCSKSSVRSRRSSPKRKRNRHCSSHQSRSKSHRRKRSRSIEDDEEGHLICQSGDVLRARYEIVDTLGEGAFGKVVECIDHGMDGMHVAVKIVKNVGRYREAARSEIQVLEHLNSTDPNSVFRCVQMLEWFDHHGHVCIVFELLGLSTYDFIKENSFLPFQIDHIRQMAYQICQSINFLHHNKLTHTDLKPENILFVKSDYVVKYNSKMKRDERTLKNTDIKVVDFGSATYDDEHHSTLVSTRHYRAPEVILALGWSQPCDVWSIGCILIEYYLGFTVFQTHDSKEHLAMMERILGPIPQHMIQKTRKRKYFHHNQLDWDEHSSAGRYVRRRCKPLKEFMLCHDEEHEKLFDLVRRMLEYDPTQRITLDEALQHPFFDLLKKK

- inhibition [1]: 5%
- inhibition [2]: 7%
- inhibition [3]: 0%
- fold change (FC) [4]: 0.42
- fold change (FC) [5]: 0.05
- fold change (FC) [6]: 0.03
- fold change (FC) [7]: 0.14
- inhibition [8]: 0%
SMILES: CNC(=O)c1ccccc1Oc1nc(Nc2cc(OC)c(OC)c(OC)c2)ncc1Br

- inhibition [9]: 0%
- inhibition [10]: 4%
- inhibition [11]: 0%
- fold change (FC) [12]: 0.18
SMILES: CC(C)[C@H](NC(=O)c1cc(-c2cnn3cc(-c4ccc(OCCN5CCCCC5)cc4)cnc23)cs1)C(F)(F)F

- inhibition [13]: 10%
- inhibition [14]: 52%
- fold change (FC) [15]: 0
- fold change (FC) [16]: 0.04
- inhibition [17]: 0%
SMILES: O=C(N[C@@H](C1CC1)C(F)(F)F)c1cc(-c2cnn3cc(-c4ccc(F)cc4)cnc23)cs1

Source: ChEMBL document CHEMBL5653631, “A Potent and Selective ULK1 Inhibitor Suppresses Autophagy and Sensitizes Cancer Cells to Nutrient Stress” (iScience, 2018)
